What was measured:
Type in all cases: functional
[1] = species: Cavia porcellus; experiment: Percent inhibition of SRS-A release in vitro at a dose of 10 uM in guinea pig
Method in brief: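 Male Hartley guinea pigs were sensitized with ovalbumin (5 mg ip + 5 mg sc on day 1, 5 mg ip on day 4). About 400 mg chopped lung was preincubated with compound for 12 min at 37 °C in Tyrode's with 10 mM cysteine, then challenged with 20 μg/mL ovalbumin (final) for 0.25 h. SRS-A in ethanol-extracted supernatant was bioassayed on mepyramine-treated ileum against a rat SRS-A standard. Results are % inhibition versus vehicle, from 3-4 lungs.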

[2] = system: Cavia porcellus; experiment: Percent inhibition of bronchospasm in vivo at a dose of 25 mg/kg in guinea pig; details: Bronchiole
Method in brief: (§1)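 Guinea pigs were sensitized with ovalbumin and used 3-4 weeks later. They were fasted and anesthetized with dialurethane ip. Compounds were given orally 2 h before challenge. Propranolol 1 mg/kg, indomethacin 5 mg/kg and mepyramine 2 mg/kg were given iv 15 min before a 0.5 min aerosol of 0.5% ovalbumin through the tracheal cannula. The rise in inflation pressure measured bronchoconstriction. Results are % inhibition, 4-5 animals per group.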

[3] = system: Cavia porcellus; experiment: Percent inhibition of bronchospasm in vivo at a dose of 12.5 mg/kg in guinea pig; details: Bronchiole; method in brief: as §1

Structure (SMILES) | inhibition at 10 µM [1] [%] | inhibition in vivo at 25 mg/kg [2] [%] | inhibition in vivo at 12.5 mg/kg [3] [%]
O=c1c(C2CCCCC2)c(O)c2cccnc2n1-c1ccccc1 | 66 | 45 | 
CCCCc1c(O)c2cccnc2n(-c2ccccc2SC)c1=O | 32 |  | 
CCCCc1c(O)c2ccncc2n(-c2ccccc2)c1=O | 0 |  | 
O=c1c(CCCCc2ccccc2)c(O)c2cccnc2n1-c1ccccc1 | 9 |  | 
CCCCc1c(O)c2cccnc2n(-c2cccc(Cl)c2C)c1=O | 5 |  | 
CCCCc1c(O)c2cccnc2n(-c2ccc(OC)cc2)c1=O | 87 | 51 | 
CCCCc1c(O)c2cccnc2n(-c2c(C)cccc2C)c1=O | 0 |  | 
C=CCc1c(O)c2cccnc2n(-c2cccc(OC)c2)c1=O | 56 | 46 | 
C=CCc1c(O)c2cccnc2n(-c2ccc(OC)cc2)c1=O | 3 |  | 
CCCCc1c(O)c2cccnc2n(-c2cccnc2)c1=O | 33 |  | 
CCCCc1c(O)c2c(n(-c3ccccc3)c1=O)NCCC2 | 51 | 17 | 
CCCCc1c(OC(C)=O)c2cccnc2n(-c2cccc(S(C)(=O)=O)c2)c1=O | 20 |  | 
O=c1c(CC2CCCCC2)c(O)c2cccnc2n1-c1ccccc1 | 30 |  | 
CCCCc1c(O)c2ncccc2n(-c2ccccc2)c1=O | 43 |  | 
CCCCc1ccc(-n2c(=O)c(CCCC)c(O)c3cccnc32)cc1 | 50 | 13 | 
C#CCOc1c(CC#C)c(=O)n(-c2ccccc2)c2ncccc12 | 62 |  | 0
CCCCc1c(OCCOCC)c2cccnc2n(-c2ccccc2)c1=O | 0 |  | 
CCCCc1c(O)c2cncnc2n(-c2ccccc2)c1=O | 9 |  | 
CCCCc1c(OC(C)=O)c2cccnc2n(-c2ccc(S(C)(=O)=O)cc2)c1=O | 26 |  | 
CC1(CCc2c(O)c3cccnc3n(-c3ccccc3)c2=O)OCCO1 | 52 | 0 | 
CCCCCCn1c(=O)c(CCCC)c(O)c2cccnc21 | 63 | 15 | 
CCCCc1c(O)c2cc(Br)cnc2n(-c2ccccc2)c1=O | 73 | 5 | 
CCCCc1c(OCC)c2cccnc2n(-c2ccccc2)c1=O | 0 |  | 
CCCCc1c(O)c2ccccc2n(-c2ccncc2)c1=O | 31 |  | 
CCCCc1c(O)c2cccnc2n(-c2ccc(SC)cc2)c1=O | 86 | 8 | 
C#CCOc1c(CCCC)c(=O)n(-c2ccccc2)c2ncccc12 | 0 |  | 
CCCCc1c(O)c2cc3c(nc2n(-c2ccccc2)c1=O)CCC3 | 22 |  | 

Structure (SMILES) | inhibition at 10 µM [1] [%] | inhibition in vivo at 25 mg/kg [2] [%] | inhibition in vivo at 12.5 mg/kg [3] [%]
CCCCc1c(O)c2cccnc2n(-c2ccc(OC)c(OC)c2)c1=O | 57 | 0 | 
CCCCc1c(O)c2cccnc2n(-c2ccc(O)c(C(=O)O)c2)c1=O | 0 |  | 
CCCCc1c(O)c2cccnc2n(-c2ccc(Oc3ccccc3)cc2)c1=O | 54 | 0 | 
C=CCc1c(O)c2cccnc2n(-c2cccc(C(F)(F)F)c2)c1=O | 50 | 0 | 
CCCCc1c(OCCO)c2cccnc2n(-c2ccccc2)c1=O | 86 | 64 | 
CCCCc1c(O)c2cccnc2n(-c2ccc(C(C)=O)cc2)c1=O | 37 |  | 
CCCCc1c(O)c2cccnc2n(-c2ccccc2C)c1=O | 55 | 9 | 
CCCCc1c(=O)c2cccnc2n2c1oc1ccccc12 | 14 |  | 
CC(O)CCc1c(O)c2cccnc2n(-c2ccccc2)c1=O (stereo not drawn) | 53 | 32 | 
CC(=O)CCc1c(O)c2cccnc2n(-c2ccccc2)c1=O | 36 |  | 
CCCCc1c(O)c2cc3ccccc3nc2n(-c2ccccc2)c1=O | 0 |  | 
CCCCc1c(OC(C)=O)c2cccnc2n(-c2ccc(OC)cc2)c1=O | 64 | 32 | 
O=c1c(-c2ccccc2)c(O)c2cccnc2n1-c1ccccc1 | 48 |  | 
CCCCc1c(O)c2cccnc2n(-c2ccc(O)cc2)c1=O | 44 |  | 
CCCCc1c(OCC2COC(C)(C)O2)c2cccnc2n(-c2ccccc2)c1=O (stereo not drawn) | 0 |  | 
CCCCCc1c(O)c2cccnc2n(-c2ccccc2)c1=O | 49 | 42 | 
CCCCc1c(OC(C)=O)c2cccnc2n(-c2ccc(SC)cc2)c1=O | 38 |  | 
CCCCc1c(OCCCO)c2cccnc2n(-c2ccccc2)c1=O | 7 |  | 
CCCCc1c(O)c2cccnc2n(CCN(C)C)c1=O | 0 |  | 
C=CCc1c(OC(C)=O)c2cccnc2n(-c2cccc(C(F)(F)F)c2)c1=O | 65 |  | 
CCCCc1c(O)c2ccc(C)nc2n(-c2ccccc2)c1=O | 21 |  | 
CC(C)=CCc1c(O)c2cccnc2n(-c2ccccc2)c1=O | 45 |  | 
C=CCOc1c(CCCC)c(=O)n(-c2ccccc2)c2ncccc12 | 0 |  | 
CCCCc1c(O)c2cc(OC)cnc2n(-c2ccccc2)c1=O | 3 |  | 
CCCCc1c(OC(C)=O)c2cccnc2n(-c2cccc(SC)c2)c1=O | 57 | 27 | 
C=CCCCCCCCc1c(OC(C)=O)c2cccnc2n(-c2ccccc2)c1=O | 15 |  | 
CCCCc1c(O)c2cc(O)cnc2n(-c2ccccc2)c1=O | 69 | 0 | 

Structure (SMILES) | inhibition at 10 µM [1] [%] | inhibition in vivo at 25 mg/kg [2] [%] | inhibition in vivo at 12.5 mg/kg [3] [%]
CCCCc1c(O)c2cccnc2n(-c2ccc3c(c2)CCC3)c1=O | 55 | 1 | 
CCCCc1c(O)c2cnccc2n(-c2ccccc2)c1=O | 0 |  | 
CCCCc1c(O)c2cccnc2n(Cc2ccccc2)c1=O | 0 |  | 
CCCCc1c(O)c2cccnc2n(-c2cc(OC)c(OC)c(OC)c2)c1=O | 22 |  | 
CCCCc1c(O)c2cc3c(nc2n(-c2ccccc2)c1=O)CCCC3 | 38 |  | 
CCCCc1c(OC(C)=O)c2cccnc2n(-c2cccc([S+](C)[O-])c2)c1=O (stereo not drawn) | 28 |  | 
CCCCc1c(OC(C)=O)c2cccnc2n(-c2ccc([S+](C)[O-])cc2)c1=O (stereo not drawn) | 11 |  | 
CCCCc1c(O)c2cccnc2n(-c2ccc(C(C)O)cc2)c1=O (stereo not drawn) | 48 |  | 
CCCCc1c(O)c2nccnc2n(-c2ccccc2)c1=O | 75 | 36 | 
Cc1c(O)c2cccnc2n(-c2ccccc2)c1=O | 52 | 33 | 
CCCCc1c(OC(C)=O)c2cccnc2n(-c2ccc(OC(C)=O)c(C(=O)O)c2)c1=O | 17 |  | 
O=c1cc(O)c2cccnc2n1-c1ccccc1 | 0 |  | 
CCCCc1c(O)c2cccnc2n(-c2ccc(F)cc2F)c1=O | 27 |  | 
CCCCc1c(OCC(O)CO)c2cccnc2n(-c2ccccc2)c1=O (stereo not drawn) | 0 |  | 
CC(C)=CCc1c(O)c2nccnc2n(-c2ccccc2)c1=O | 69 | 10 | 
CCCCc1c(O)nc2ncccc2c1O | 15 |  | 
CC(=O)Oc1c(CCC2CCCCN2C)c(=O)n(-c2ccccc2)c2ncccc12 (stereo not drawn) | 19 |  | 
C=CCc1c(OC(C)=O)c2cccnc2n(-c2ccccc2OC)c1=O | 35 |  | 
CCCCc1c(O)c2cccnc2n(-c2cccc(SC)c2)c1=O | 62 | 55 | 
C=CCc1c(OC(C)=O)c2cccnc2n(-c2ccc(OC)cc2)c1=O | 52 | 42 | 
CCCCc1c(O)c2cccnc2n(-c2ccc(OCc3ccccc3)cc2)c1=O | 50 | 0 | 
CCCCOc1ccc(-n2c(=O)c(CCCC)c(O)c3cccnc32)cc1 | 17 |  | 
CCCCc1c(OCCCN(C)C)c2cccnc2n(-c2ccccc2)c1=O | 0 | 13 | 
C=CCc1c(OC(C)=O)c2cc(OC)cnc2n(-c2ccccc2)c1=O | 0 |  | 
CCCCCCCCc1c(O)c2cccnc2n(-c2ccccc2)c1=O | 51 | 0 | 

From ChEMBL document CHEMBL1124002, “Antiallergy agents. 1. Substituted 1,8-naphthyridin-2(1H)-ones as inhibitors of SRS-A release” (J Med Chem, 1988)
